Laboratory results taken from ChEMBL document CHEMBL1139597, “Evaluation of 3-substituted arginine analogs as selective inhibitors of human nitric oxide synthase isozymes” (Bioorg Med Chem Lett, 2005).
pIC50: −log10 of the molar value.

What was measured:
Nitric oxide synthase 1 = Nitric oxide synthase 1 (Homo sapiens, UniProt P29475); experiment: Inhibitory concentration against human neuronal nitric oxide synthase expressed in Sf-9 cells
Procedure, shortened: (§1)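 Recombinant human NOS isozyme produced in Sf-9 insect cells. Enzyme activity was followed as conversion of [¹⁴C]-L-Arg to [¹⁴C]-L-Cit, and IC50 was calculated from the concentration dependence of inhibition. Inhibitors were tested up to 1 mM.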

Nitric oxide synthase 3 = molecular target: T1, Nitric oxide synthase 3 (Homo sapiens, UniProt P29474); experiment: Inhibitory concentration against human endothelial nitric oxide synthase expressed in Sf-9 cells; procedure, shortened: as §1
T1 sequence (P29474 whole entry): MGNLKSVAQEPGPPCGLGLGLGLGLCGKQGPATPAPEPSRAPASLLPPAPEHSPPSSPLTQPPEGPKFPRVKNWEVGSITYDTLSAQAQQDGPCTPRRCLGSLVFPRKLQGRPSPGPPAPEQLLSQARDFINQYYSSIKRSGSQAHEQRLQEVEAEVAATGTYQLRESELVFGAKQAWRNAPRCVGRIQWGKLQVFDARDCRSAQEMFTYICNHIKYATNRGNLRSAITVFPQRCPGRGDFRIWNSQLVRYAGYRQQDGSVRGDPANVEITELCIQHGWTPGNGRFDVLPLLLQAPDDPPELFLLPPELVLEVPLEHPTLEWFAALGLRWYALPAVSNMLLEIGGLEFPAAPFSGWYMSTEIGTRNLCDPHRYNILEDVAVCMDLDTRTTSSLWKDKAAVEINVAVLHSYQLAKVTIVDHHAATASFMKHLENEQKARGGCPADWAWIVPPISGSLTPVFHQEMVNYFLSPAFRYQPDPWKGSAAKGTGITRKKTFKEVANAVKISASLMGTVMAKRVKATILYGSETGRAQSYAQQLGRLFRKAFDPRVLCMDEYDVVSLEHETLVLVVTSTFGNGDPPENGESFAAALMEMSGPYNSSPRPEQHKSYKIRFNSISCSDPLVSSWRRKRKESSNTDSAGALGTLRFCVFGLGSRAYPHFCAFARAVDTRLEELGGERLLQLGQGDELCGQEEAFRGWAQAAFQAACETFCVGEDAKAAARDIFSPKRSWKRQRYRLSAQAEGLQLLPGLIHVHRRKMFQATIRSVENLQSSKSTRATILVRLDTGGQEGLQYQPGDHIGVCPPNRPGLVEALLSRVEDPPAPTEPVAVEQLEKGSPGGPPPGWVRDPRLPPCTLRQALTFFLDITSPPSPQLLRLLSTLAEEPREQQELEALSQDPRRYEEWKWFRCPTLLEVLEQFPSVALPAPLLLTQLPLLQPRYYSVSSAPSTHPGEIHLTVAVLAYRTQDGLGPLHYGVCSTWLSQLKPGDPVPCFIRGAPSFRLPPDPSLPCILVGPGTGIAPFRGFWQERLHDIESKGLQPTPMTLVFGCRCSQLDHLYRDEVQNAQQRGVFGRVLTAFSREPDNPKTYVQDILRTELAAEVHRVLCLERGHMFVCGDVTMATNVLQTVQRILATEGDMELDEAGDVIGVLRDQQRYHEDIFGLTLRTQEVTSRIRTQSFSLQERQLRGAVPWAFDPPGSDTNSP

[1] = molecular target: Nitric oxide synthase, inducible (Homo sapiens, UniProt P35228); experiment: Inhibitory concentration against human inducible nitric oxide synthase expressed in Sf-9 cells; procedure, shortened: as §1
Chain of Nitric oxide synthase, inducible (P35228 whole entry): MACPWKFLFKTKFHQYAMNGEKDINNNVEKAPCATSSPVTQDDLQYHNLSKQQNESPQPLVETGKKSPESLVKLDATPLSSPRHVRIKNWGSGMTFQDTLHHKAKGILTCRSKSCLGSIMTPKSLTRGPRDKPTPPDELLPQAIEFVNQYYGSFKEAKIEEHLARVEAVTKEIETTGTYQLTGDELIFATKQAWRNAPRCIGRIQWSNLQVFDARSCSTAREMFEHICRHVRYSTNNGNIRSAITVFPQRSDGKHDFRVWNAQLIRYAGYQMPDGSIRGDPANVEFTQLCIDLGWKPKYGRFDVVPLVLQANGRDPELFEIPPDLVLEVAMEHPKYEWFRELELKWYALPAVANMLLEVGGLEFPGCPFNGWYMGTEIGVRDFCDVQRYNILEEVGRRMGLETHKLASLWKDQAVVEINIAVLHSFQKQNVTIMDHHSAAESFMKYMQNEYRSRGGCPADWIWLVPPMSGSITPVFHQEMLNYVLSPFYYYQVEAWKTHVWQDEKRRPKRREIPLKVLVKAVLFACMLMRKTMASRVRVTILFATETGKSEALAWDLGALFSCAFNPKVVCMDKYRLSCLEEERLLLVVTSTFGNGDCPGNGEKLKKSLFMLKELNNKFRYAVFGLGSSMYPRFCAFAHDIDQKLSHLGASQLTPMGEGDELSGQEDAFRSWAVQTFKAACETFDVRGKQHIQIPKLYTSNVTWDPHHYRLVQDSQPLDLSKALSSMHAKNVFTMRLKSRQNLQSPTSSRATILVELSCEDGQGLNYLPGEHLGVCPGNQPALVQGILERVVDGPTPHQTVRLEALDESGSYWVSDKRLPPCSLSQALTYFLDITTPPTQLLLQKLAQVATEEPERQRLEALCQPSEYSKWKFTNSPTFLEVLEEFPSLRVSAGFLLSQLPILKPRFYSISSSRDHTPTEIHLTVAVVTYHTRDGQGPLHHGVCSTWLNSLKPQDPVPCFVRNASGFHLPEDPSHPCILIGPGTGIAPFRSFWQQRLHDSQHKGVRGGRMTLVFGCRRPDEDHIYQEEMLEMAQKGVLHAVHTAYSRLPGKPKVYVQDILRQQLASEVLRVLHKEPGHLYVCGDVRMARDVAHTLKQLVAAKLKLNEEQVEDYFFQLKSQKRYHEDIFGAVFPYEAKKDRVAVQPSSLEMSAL

Chain of Nitric oxide synthase 1 (P29475 whole entry): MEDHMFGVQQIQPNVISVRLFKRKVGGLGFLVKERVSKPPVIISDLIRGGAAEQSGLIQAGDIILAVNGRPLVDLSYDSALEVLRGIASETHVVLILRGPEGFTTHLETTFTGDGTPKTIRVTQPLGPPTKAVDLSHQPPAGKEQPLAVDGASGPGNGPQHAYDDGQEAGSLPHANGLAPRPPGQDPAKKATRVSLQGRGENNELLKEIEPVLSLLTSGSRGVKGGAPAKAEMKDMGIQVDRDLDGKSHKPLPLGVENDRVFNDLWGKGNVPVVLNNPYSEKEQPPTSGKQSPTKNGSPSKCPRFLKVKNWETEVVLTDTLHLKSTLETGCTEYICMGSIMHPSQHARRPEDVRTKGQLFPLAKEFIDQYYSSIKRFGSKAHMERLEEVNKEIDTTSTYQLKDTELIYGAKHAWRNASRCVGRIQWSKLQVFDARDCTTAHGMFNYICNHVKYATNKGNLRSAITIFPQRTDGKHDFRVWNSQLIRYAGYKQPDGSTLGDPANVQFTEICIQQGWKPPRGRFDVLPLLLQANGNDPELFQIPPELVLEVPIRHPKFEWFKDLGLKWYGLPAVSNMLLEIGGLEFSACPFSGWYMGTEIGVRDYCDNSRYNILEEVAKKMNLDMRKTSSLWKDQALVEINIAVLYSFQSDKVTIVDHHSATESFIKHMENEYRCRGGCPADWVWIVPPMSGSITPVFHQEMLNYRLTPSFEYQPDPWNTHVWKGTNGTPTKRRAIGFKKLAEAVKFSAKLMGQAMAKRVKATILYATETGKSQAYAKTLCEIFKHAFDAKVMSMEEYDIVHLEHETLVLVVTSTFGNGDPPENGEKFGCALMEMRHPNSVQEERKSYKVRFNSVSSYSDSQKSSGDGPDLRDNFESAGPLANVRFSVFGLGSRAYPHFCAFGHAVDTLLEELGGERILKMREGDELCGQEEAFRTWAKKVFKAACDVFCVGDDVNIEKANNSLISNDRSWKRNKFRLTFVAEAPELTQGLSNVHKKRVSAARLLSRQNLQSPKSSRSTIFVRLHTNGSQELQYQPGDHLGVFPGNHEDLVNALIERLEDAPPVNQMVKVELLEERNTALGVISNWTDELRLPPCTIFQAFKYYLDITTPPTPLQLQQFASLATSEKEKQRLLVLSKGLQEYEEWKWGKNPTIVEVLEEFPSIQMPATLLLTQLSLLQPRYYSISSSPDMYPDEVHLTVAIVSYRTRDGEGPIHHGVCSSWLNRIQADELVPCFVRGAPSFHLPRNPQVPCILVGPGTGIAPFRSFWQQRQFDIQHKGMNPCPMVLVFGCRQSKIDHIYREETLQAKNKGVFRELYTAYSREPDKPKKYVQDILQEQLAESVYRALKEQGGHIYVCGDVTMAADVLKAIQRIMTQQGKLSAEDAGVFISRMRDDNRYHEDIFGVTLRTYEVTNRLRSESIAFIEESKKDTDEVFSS

`CSC(=N)NCCC[C@H](N)C(=O)N[C@@H](Cc1ccccc1)C(=O)O` was tested, and the pIC50 (Nitric oxide synthase 1) was 4.44, the pIC50 (Nitric oxide synthase 3) was < 3.00 and the pIC50 [1] was 5.41.

In the case of `CCC[C@@H](CCN=C(N)SC)[C@H](N)C(=O)O`, the pIC50 (Nitric oxide synthase 1) was 3.30, the pIC50 (Nitric oxide synthase 3) was < 3.00 and the pIC50 [1] was 3.43.

In the case of `CC(=N)NCC[C@@H](C)[C@H](N)C(=O)O`, the pIC50 (Nitric oxide synthase 1) was < 3.00, the pIC50 (Nitric oxide synthase 3) was < 3.00 and the pIC50 [1] was < 3.00.

Molecule `CC(=N)NCCC[C@H](N)C(=O)O` [L-NIO] has a pIC50 (Nitric oxide synthase 3) of 5.22 and a pIC50 [1] of 5.40.
